Experiments:
Rattus norvegicus [1] = assay: Antiinflammatory activity in po dosed Wistar rat assessed as inhibition of carrageenan-induced paw oedema compound administered 30 mins after carrageenan challenge measured after 5 hrs by plethysmograph analysis; type: functional
Summary of the method: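 Carrageenan paw edema in Wistar rats (150–200 g, either sex, n = 6 per group): 0.1 ml 1% w/v carrageenan injected into the left plantar region. Compounds were suspended in 0.5% w/v CMC and dosed orally 30 min post-challenge at three graded doses. Plethysmographic (mercury displacement) paw volume was read to 5 h. ED50 was derived from the three-dose responses.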

Rattus norvegicus [2] = assay: Ulcerogenicity in Wistar rat assessed as lesion score at 100 mg/kg, po after 6 hrs; type: toxicity, organism-based; parameters: dose 100 mg/kg, route oral; details: in vivo
Summary of the method: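 Wistar rats of either sex (150–200 g, n = 6) were dosed orally and killed by cervical dislocation 6 h later. Stomachs were inflated with 2% formalin, fixed 10 min, and opened along the greater curvature. Lesions were examined under a dissecting microscope (10x grid). Longest lesion diameters were summed per animal as the lesion score (mm), then averaged per group.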

Rattus norvegicus [3] = assay: Antiinflammatory activity in Wistar rat assessed as inhibition of carrageenan-induced paw oedema at 100 mg/kg, po dosed 30 mins after carrageenan challenge measured after 5 hrs by plethysmograph analysis relative to control; type: functional
Summary of the method: (§1)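 Wistar rats (150–200 g, either sex) in groups of six. Carrageenan 1% w/v in saline, 0.1 ml, injected into the plantar left hind paw. Compound was given p.o. 30 min later as a suspension in 0.5% w/v CMC; controls received CMC. Paw volume was read by mercury-displacement plethysmograph at 0–5 h. % reduction = (1 − Vt/Vc)×100 versus control, at 5 h.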

Rattus norvegicus [4] = assay: Antiinflammatory activity in Wistar rat assessed as inhibition of carrageenan-induced paw oedema at 10 mg/kg, po dosed 30 mins after carrageenan challenge measured after 5 hrs by plethysmograph analysis relative to control; type: functional; summary of the method: as §1
Rattus norvegicus [5] = assay: Antiinflammatory activity in Wistar rat assessed as inhibition of carrageenan-induced paw oedema at 30 mg/kg, po dosed 30 mins after carrageenan challenge measured after 5 hrs by plethysmograph analysis relative to control; type: functional; summary of the method: as §1

SMILES	ED50 (Rattus norvegicus [1])	UI (Rattus norvegicus [2])	inhibition in vivo at 100 mg/kg (Rattus norvegicus [3])	inhibition in vivo at 10 mg/kg (Rattus norvegicus [4])	inhibition in vivo at 30 mg/kg (Rattus norvegicus [5])
CCCCOc1cc(C(C)=O)ccc1NS(C)(=O)=O	2 mg/kg	5 mm	72.7%		
CCCCCOc1cc(C(C)=O)ccc1NS(C)(=O)=O	8.18 mg/kg	4 mm	59.6%		
CCCCCCOc1cc(C(C)=O)ccc1NS(C)(=O)=O	2.3 mg/kg	4 mm	76.8%		
CC(=O)c1ccc(NS(C)(=O)=O)c(OC2CCCCC2)c1	2.23 mg/kg	3 mm	73.7%		
CCCCOc1cc(C(C)=O)ccc1N		2 mm	13.8%		
CCCCCOc1cc(C(C)=O)ccc1N		2 mm	9.88%		
CCCCCCOc1cc(C(C)=O)ccc1N		3 mm	14.1%		
CC(=O)c1ccc(N)c(OC2CCCCC2)c1		3 mm	19%		
COc1ccc2c(c1)c(CC(=O)O)c(C)n2C(=O)c1ccc(Cl)cc1 [INDOMETHACIN]	2 mg/kg	22.3 mm		79.7%	
CS(=O)(=O)c1ccc(C2=C(c3ccccc3)C(=O)OC2)cc1 [ROFECOXIB]	2.5 mg/kg	3 mm			81.8%

— ChEMBL document CHEMBL1944577, “Synthesis, evaluation and docking studies on 3-alkoxy-4-methanesulfonamido acetophenone derivatives as non ulcerogenic anti-inflammatory agents” (Eur J Med Chem, 2012)
